According to PMC7064934 (Environmental Toxicology and Chemistry, 2019):

Tests used:
Eisenia andrei = test: Earthworm reproduction test; type: in vivo
In short: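 Clitellate 2-mo synchronized worms acclimatized 24 h in clean soil, washed and weighed. Ten per ~600 g spiked LUFA 2.2 soil (nominal 0.04–10.0 mg a.s./kg dry soil, pure or formulation), 4 replicates, horse manure as food, 20 ± 2 °C, 75% RH. Survival and weight change read on day 28. Juveniles extracted on day 56 in a 60 °C water bath. Log-logistic LC50/EC50 fitted on nominal concentrations.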

Folsomia candida = test: Collembolan reproduction test; type: in vivo; conditions: F. candida; for Times more toxic to survival than its commercial formulation: pure compound vs formulation (LC50)
In short: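 LUFA 2.2 soil spiked with aqueous pure compound or commercial formulation to 50% WHC; nominal control and 0.04–10.0 mg a.s./kg dry soil. Ten 10–12-d-old synchronized juveniles per 30 g soil, 5 replicates, weekly yeast and water top-up. Held 28 d at 20 ± 2 °C, 75% RH. Animals counted by flotation and image analysis. Log-logistic LC50/EC50 fitted on nominal concentrations.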

[1] = octanol/water partition coefficient at pH 7, 20 °C; ref University of Hertfordshire 2018; cited from earlier work
E. fetida = conditions: cited from earlier work
[2] = type: physicochemical; conditions: E. andrei test soil, nominal 10 thiamethoxam, t=56 days
In short: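 Soil (5 g) sampled from replicate jar 4 on days 0, 28 and/or 56 and stored at –20 °C. Extracted by QuEChERS and analysed by reverse-phase LC–MS/MS at an external lab; detection limit 0.01 mg a.s./kg dry soil. Soils were also screened for the parent's conversion product. DT50 derived as ln(2)/k from first-order decay without lag.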

earthworm = conditions: survival; ref National Registration Authority for Agricultural and Veterinary Chemicals (2001); cited from earlier work

C/C(=N\C#N)N(C)Cc1ccc(Cl)nc1 [Acetamiprid, acetamiprid]
Times more toxic to the survival of the earthworms compared with thiacloprid (Eisenia andrei; E. andrei, LC50 comparison): 10 | Times more toxic to survival than its commercial formulation (Folsomia candida): 3 | Times more toxic to survival than its commercial formulation (Folsomia candida; listed as acetamiprid): 4 | Log K OW [1]: 0.8 | EC50s (E. fetida; ref Wang et al. (2012), Ge et al. (2018), Wang et al. (2015)): approximately 0.30 mg a.s/kg dry soil

CN/C(=N\[N+](=O)[O-])NCc1cnc(Cl)s1 [Clothianidin, clothianidin]
Times more toxic than thiacloprid (Folsomia candida; LC50 comparison): approximately 100 | Log K OW [1]: 0.95

O=[N+]([O-])NC1=NCCN1Cc1ccc(Cl)nc1 [Imidacloprid, imidacloprid]
Times more toxic to reproduction than its commercial formulation (Folsomia candida; pure compound vs formulation (EC50)): 4

N#C/N=C1\SCCN1Cc1ccc(Cl)nc1 [Thiacloprid, thiacloprid]
Times more toxic to reproduction than to survival (Folsomia candida): approximately 3 | LC50 (E. fetida; ref Feng et al. (2015)): 8.43 mg/kg

CN1COCN(Cc2cnc(Cl)s2)/C1=N\[N+](=O)[O-] [Thiamethoxam, thiamethoxam]
Toxicity to E. andrei at the concentrations tested (in words) (Eisenia andrei; highest concentration tested 10 mg a.s./kg dry soil, survival and reproduction): no toxicity | Concentration of clothianidin measured (conversion product of thiamethoxam) [2]: 0.09 mg a.s./kg dry soil | Log K OW [1]: –0.13 | LC50, acute toxicity tests (14 d) (earthworm): > 1000 mg a.s./kg dry soil
